Results on 18 compounds are retold here after ChEMBL document CHEMBL4823293, “Fragment-based lead discovery to identify novel inhibitors that target the ATP binding site of pyruvate dehydrogenase kinases” (Bioorg Med Chem, 2021).

The structures appear in SMILES notation.

In assay [1] the target is T1, [Pyruvate dehydrogenase (acetyl-transferring)] kinase isozyme 2, mitochondrial (Homo sapiens, UniProt Q15119). The experiment in a line: Inhibition of human PDHK2 co-complexed with porcine PDH using sodium pyruvate, coenzymeA and NAD as substrate preincubated with enzyme complex for 45 mins followed by ATP addition and then later incubated with substrate for 90 mins by absorption spectrophotometric assay.

Assay [2] addresses T2, [Pyruvate dehydrogenase (acetyl-transferring)] kinase isozyme 4, mitochondrial (Homo sapiens, UniProt Q16654). The experiment in a line: Inhibition of human PDHK4 co-complexed with porcine PDH using sodium pyruvate, coenzymeA and NAD as substrate preincubated with enzyme complex for 45 mins followed by ATP addition and then later incubated with substrate for 90 mins by absorption spectrophotometric assay.
Target sequence in this assay (Q16654 whole entry): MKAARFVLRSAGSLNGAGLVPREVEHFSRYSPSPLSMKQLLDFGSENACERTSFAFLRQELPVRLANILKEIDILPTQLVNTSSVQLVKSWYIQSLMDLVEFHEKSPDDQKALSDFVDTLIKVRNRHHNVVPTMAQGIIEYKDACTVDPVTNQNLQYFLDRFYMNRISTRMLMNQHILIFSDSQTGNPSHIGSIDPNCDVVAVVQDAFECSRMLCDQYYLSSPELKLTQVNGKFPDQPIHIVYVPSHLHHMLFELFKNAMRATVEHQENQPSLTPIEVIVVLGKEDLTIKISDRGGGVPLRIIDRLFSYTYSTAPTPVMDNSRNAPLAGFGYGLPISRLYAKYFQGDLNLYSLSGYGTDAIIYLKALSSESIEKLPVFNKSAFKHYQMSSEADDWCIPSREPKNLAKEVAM

Assay [3] has as its target T1, [Pyruvate dehydrogenase (acetyl-transferring)] kinase isozyme 2, mitochondrial. The experiment in a line: Inhibition of human PDHK2 assessed as reduction in acetyl-coenzymeA formation by RapidFire mass spectrometry. The procedure, abridged:
(§1)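 PDHK reaction read through downstream PDH product. Reaction mix diluted 25-fold in 0.1% formic acid. Acetyl-CoA captured on graphitic carbon SPE (5 mM ammonium acetate pH 10.0), eluted with buffer/acetonitrile/acetone 50:25:25. […] MRM at 808/79 and 808/408; peak AUC quantified, ATP signal confirming each injection.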

Assay [4] addresses T2, [Pyruvate dehydrogenase (acetyl-transferring)] kinase isozyme 4, mitochondrial. Nature of the assay: Inhibition of human PDHK4 assessed as reduction in acetyl-coenzymeA formation by RapidFire mass spectrometry. The procedure, abridged:
as §1
Target sequence in this assay (Q16654 whole entry): as above

For assay [5] the target is unchanged. Nature of the assay: Inhibition of human PDHK4 assessed as reduction in acetyl-coenzymeA formation at IC50 by RapidFire mass spectrometry relative to control. The procedure, abridged:
as §1
Target sequence in this assay (Q16654 whole entry, looked up): as the sequence (Q16654 whole entry) above

The target of assay [6] is [Pyruvate dehydrogenase (acetyl-transferring)] kinase isozyme 3, mitochondrial (Homo sapiens, UniProt Q15120). Nature of the assay: Inhibition of human PDHK3 co-complexed with porcine PDH using sodium pyruvate, coenzymeA and NAD as substrate preincubated with enzyme complex for 45 mins followed by ATP addition and then later incubated with substrate for 90 mins by absorption spectrophotometric assay. The procedure, abridged:
(§2)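 Recombinant human PDHK mixed with porcine PDH complex, held overnight at 4 °C to form PDH/PDHK complex. Inhibitor plus 0.3 or 10 µM ATP, 45 min at room temperature. Then 5.0 mM CoA, 5.0 mM pyruvate, 12 mM NAD added, 90 min at room temperature. NADH A340 taken before and after; IC50 from Hill-type curve fit against 0% and 100% activity controls.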

The target of assay [7] is [Pyruvate dehydrogenase (acetyl-transferring)] kinase isozyme 1, mitochondrial (Homo sapiens, UniProt Q15118). The experiment in a line: Inhibition of human PDHK1 co-complexed with porcine PDH using sodium pyruvate, coenzymeA and NAD as substrate preincubated with enzyme complex for 45 mins followed by ATP addition and then later incubated with substrate for 90 mins by absorption spectrophotometric assay. The procedure, abridged:
as §2

The target in assay [8] is Serine/threonine-protein kinase mTOR (Homo sapiens) (UniProt P42345). Nature of the assay: Inhibition of human partial length wild type mTOR (L1382 to W2549 residues) expressed in mammalian expression system at 10 uM by KINOMEscan analysis. The gist of the method:
(§3)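 Competition-binding KINOMEscan service panel of 59 kinases; percent inhibition at 10 µM.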

Assay [9] concerns the target T3, Branched-chain alpha-ketoacid dehydrogenase kinase (Homo sapiens, UniProt O14874). The experiment in a line: Inhibition of human recombinant BCKDK at 500 uM incubated for 60 mins by ADP-Glo kinase assay. The gist of the method: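 Human recombinant BCKDK with inhibitor and 0.2 µM ATP, 60 min at 37 °C. ADP-Glo reagent 40 min at room temperature to stop and deplete ATP, then detection reagent 40 min to convert ADP to ATP; luminescence read.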
A general note: ADP-Glo first removes unused ATP, then detects ADP through luciferase.

Assay [10] addresses Microtubule-associated serine/threonine-protein kinase 1 (Homo sapiens) (UniProt Q9Y2H9). The experiment in a line: Inhibition of human partial length wild type MAST1 (S346 to V730 residues) expressed in mammalian expression system at 10 uM by KINOMEscan analysis. The procedure, abridged: as §3
For assay [11], the target named is Heat shock protein HSP90 (Homo sapiens) (UniProt P07900+P08238). The experiment in a line: Inhibition of HSP90 (unknown origin) at 30 uM using labelled geldanamycin by fluorescence polarization assay. It counts as protein assay. The gist of the method: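 Competitive fluorescence polarization with labelled geldanamycin probe, run as a commercial HSP90 assay kit; read as percent inhibition at a single concentration.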
(In general: Polarisation of emitted light reports the rotation of a fluorescent probe.)

Assay [12] concerns the target T3, Branched-chain alpha-ketoacid dehydrogenase kinase. The experiment in a line: Inhibition of human recombinant BCKDK incubated for 60 mins by ADP-Glo kinase assay.

Sequence of [Pyruvate dehydrogenase (acetyl-transferring)] kinase isozyme 3, mitochondrial (Q15120 whole entry): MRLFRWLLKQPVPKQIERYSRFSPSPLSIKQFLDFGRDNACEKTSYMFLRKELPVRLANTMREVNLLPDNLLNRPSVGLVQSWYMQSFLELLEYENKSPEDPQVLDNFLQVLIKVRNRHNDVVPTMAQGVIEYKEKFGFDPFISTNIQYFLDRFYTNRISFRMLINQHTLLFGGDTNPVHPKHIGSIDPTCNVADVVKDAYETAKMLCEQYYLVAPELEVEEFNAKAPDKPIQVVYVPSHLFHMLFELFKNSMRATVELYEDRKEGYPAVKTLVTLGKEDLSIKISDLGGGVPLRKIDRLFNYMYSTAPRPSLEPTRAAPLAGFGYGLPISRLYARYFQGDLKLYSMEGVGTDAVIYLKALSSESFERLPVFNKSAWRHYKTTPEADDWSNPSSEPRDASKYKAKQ
Sequence of Microtubule-associated serine/threonine-protein kinase 1 (Homo sapiens) (Q9Y2H9 whole entry, looked up, the tested form may be a part): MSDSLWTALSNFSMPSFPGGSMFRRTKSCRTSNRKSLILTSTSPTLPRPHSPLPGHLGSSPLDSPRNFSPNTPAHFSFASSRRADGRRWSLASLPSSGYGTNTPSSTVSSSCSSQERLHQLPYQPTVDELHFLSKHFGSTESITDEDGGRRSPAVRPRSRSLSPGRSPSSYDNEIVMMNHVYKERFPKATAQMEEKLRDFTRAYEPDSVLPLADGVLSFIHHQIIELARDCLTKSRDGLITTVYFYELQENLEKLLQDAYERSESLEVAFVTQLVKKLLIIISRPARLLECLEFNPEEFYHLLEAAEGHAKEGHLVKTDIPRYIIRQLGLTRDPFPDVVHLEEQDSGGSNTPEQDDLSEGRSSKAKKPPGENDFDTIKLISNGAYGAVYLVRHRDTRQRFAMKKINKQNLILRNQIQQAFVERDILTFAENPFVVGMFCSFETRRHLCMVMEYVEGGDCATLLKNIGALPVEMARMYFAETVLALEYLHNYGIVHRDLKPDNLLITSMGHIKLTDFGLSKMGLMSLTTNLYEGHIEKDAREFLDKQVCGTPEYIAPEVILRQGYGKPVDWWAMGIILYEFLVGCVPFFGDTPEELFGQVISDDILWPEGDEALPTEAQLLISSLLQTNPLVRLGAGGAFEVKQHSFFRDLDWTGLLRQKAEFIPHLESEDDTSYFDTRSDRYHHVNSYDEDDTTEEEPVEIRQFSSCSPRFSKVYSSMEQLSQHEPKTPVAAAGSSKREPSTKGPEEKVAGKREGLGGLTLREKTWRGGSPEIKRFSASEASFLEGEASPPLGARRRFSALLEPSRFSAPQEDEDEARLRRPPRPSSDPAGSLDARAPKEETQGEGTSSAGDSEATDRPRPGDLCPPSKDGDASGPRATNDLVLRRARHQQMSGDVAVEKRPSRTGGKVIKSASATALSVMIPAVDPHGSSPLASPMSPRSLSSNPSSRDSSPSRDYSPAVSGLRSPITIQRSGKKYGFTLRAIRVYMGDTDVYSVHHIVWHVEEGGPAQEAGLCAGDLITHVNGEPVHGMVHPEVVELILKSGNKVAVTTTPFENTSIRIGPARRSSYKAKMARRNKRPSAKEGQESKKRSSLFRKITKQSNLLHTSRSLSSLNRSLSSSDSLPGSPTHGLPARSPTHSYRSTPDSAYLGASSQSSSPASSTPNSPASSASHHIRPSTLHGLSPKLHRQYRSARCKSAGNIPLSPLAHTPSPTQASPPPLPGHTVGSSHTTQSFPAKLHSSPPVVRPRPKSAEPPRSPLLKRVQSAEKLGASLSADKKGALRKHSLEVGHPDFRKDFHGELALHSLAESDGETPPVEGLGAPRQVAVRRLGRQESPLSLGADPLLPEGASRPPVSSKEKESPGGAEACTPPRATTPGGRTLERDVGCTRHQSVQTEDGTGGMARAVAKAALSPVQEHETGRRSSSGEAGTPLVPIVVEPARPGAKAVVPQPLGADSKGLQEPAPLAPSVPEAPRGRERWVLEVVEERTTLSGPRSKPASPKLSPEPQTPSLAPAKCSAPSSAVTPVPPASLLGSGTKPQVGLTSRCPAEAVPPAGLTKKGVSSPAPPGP
Sequence of [Pyruvate dehydrogenase (acetyl-transferring)] kinase isozyme 1, mitochondrial (Q15118 whole entry): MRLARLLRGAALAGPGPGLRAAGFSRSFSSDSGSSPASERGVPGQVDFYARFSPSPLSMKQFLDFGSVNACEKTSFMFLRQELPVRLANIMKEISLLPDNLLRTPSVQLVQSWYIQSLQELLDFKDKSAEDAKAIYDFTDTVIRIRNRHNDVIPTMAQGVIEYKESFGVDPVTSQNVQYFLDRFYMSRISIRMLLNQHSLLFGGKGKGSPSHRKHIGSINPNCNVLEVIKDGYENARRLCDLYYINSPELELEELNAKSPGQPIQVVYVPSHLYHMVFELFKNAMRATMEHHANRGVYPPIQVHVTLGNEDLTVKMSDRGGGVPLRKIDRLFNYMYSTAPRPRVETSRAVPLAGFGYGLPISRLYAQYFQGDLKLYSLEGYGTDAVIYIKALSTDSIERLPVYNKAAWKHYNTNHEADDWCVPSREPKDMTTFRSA

On to `C/C=C/c1[nH]c2nc(C)nc(Cl)c2c1Cl`, for which the values for the IC50 in [1] and in assay [2] were 1.5 µM and 8 µM, respectively.
As to `COC(=O)c1ccc(O)cc1O` [METHYL 2,4-DIHYDROXYBENZOATE], the IC50 (as a rule, the concentration needed to halve the response being measured) in assay [3] was 192 µM; in assay [4], 345 µM.
`c1cnc2[nH]c3c(C4CC4)cccc3c2c1`: the IC50 in [1] is 3.5 µM; in assay [2], greater than 300 µM.
The matching figures for `CCCc1[nH]c2nc(C)ncc2c1Br`: 2.2 µM and 12.4 µM.
`CCCc1[nH]c2nc(C)nc(Cl)c2c1C`: the IC50 in [1] was 9.9 µM; in assay [2], greater than 30 µM.
Consider `CCCc1[nH]c2nc(C)ncc2c1C#N`, for which the IC50 in assay [1] and in [2] was greater than 30 µM each time.
Take `O=C1Cc2ccccc2N1` [OXINDOLE]: the IC50 is 958 µM in assay [3] and greater than 2000 µM in [4]. For the same compound, the inhibition (commonly the relative decrease from the control value, in per cent) in assay [5] stood at 29%.
Take `CC1(C)C(=O)Nc2c(N)cccc21`: the IC50 in assay [1] and in assay [2] was greater than 300 µM each time.
With `CNc1cccc2c1NC(=O)C2(C)C`, the IC50 is 8.4 µM in [6], 0.37 µM in assay [7], 0.59 µM in [1] and 12.8 µM in [2]. The inhibition in assay [8] worked out at 58%; in assay [9], 14%; in assay [10], 60%; in assay [11] it was 3.2%.
For `CNC(=O)c1[nH]c2nc(C)nc(Cl)c2c1Br`, the IC50 in assay [1] and in assay [2] was greater than 30 µM throughout.
Take `Cc1cnc2[nH]c3c(C4CC4)cccc3c2n1`: the half-maximal inhibitory concentration (IC50) in assay [12] was greater than 300 µM; in assay [1], 0.71 µM; in [2], 5.9 µM.
Regarding `CC1(C)C(=O)Nc2c(C3CC3)cccc21`, the IC50 in assay [1] is 4.9 µM; in assay [2] it was 43.6 µM.
On to `Cc1cnc2[nH]c3c(C4CC4)cccc3c2c1`, for which the results for the IC50 in [1] and in assay [2] were 2 µM and 12 µM, respectively.
For `CCCc1[nH]c2nc(C)ncc2c1C`, in that order: 14.7 µM and greater than 30 µM.
`CCc1cccc2c1NC(=O)C2(C)C`: the IC50 was 11 µM in assay [1] and greater than 300 µM in assay [2].
As for `CNC(=O)c1[nH]c2nc(C)nc(Cl)c2c1C`, the IC50 in [1] was 42.8 µM; in [2] it was greater than 100 µM.
As for `CCCc1[nH]c2nc(C)ncc2c1Cl`, the IC50 in assay [1] was determined as 1.8 µM; in [2], 11 µM.
As for `CC1(C)C(=O)Nc2ccccc21`, the IC50 in [3] was 50.2 µM; in assay [4], 890 µM; in assay [1] it was 279 µM; in assay [2] it was greater than 300 µM.
